Rows were chosen to be rich in hits. Some 1.6% of all compounds tested hit in one or more screens of this group.
PPC-1+TRAIL kill: compounds killing PPC-1 cancer cells with TRAIL present (potentiator screen, no TRAIL-free arm); AID 1443; 220,000 compounds, 0.41% hits; PPC-1 cells + TRAIL, ATPLite viability luminescence; cell killing (% activity), % at 4 µM or 5 µM;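 active = cell killing above 50% in the first pass at 4 µM, then a duplicate retest at 5 µM averaging 50% or more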;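 note: plate controls were cells with TRAIL plus DMSO for no effect and medium-only wells lacking cells for full effect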
FLuc act counter: affects firefly luciferase, flagging false hits in luciferase stimulation screens; P08659; 200,000 tested, under 10 active; AID 1027; ATPlite luciferase biochemical, luminescence, 10 min; 0 = ATP-free wells, 1 = DMSO control; activation factor at 10 µM;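 active = luciferase activation factor, scaled between plate controls, of at least 2 with compound at 10 µM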
Target sequence (P08659 whole entry, looked up): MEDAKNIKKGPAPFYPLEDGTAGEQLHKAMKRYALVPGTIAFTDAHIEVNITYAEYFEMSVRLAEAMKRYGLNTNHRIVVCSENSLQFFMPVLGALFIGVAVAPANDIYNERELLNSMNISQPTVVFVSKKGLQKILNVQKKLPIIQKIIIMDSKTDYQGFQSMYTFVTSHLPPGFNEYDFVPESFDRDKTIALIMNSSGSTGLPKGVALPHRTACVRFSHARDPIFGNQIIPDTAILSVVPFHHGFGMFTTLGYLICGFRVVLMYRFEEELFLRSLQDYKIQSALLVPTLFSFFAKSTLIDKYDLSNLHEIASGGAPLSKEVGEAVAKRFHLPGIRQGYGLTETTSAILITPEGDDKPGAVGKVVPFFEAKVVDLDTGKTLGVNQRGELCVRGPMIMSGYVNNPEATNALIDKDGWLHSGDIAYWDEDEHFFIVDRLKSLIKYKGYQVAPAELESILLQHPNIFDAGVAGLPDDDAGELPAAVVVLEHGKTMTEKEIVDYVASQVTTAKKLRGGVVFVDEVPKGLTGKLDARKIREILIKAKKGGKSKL
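assay system = Luciferase/luciferin detection reagent, cell-free biochemical luciferase assay | also added = ATP substrate | times = 10 min post-reagent at room temperature | measured by = luminescence from luciferase reaction | measure = luciferase activation, seen as luminescence increase over controls | benchmarks = low control with PBS replacing ATP, high control enzyme plus ATP without compound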
C8 TRAIL sens: caspase-8 TRAIL sensitization. 360,000 compounds, 1% hits. inhibition (viability loss, TRAIL sensitization), % at 10 µM. NB7+C8 cells + TRAIL, ATPlite viability luminescence;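 active = compounds causing at least 50% loss of cell viability in the single-dose screen, relative to plate controls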
FLuc inh counter: counter-screen for luciferase assay inhibitors: firefly luciferase inhibition; P08659; ATPLite firefly luciferase biochemical luminescence, 10 min; inhibition, % at 10 µM; 200,000 compounds, 1.5% hits; AID 1006;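 active = inhibition above about 50% when tested at 10 µM, limit read from the data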
PPC-1 tox: PPC-1 cell cytotoxicity | cytotoxicity, % at 5 µM | 1,200 compounds, 50% hits | PPC-1 viability, ATPlite luminescence, overnight | shares compounds with PPC-1+TRAIL kill;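 active = reconfirmed compounds whose average cytotoxicity reaches 50% or more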;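 note: 0% = DMSO-treated cells and 100% = wells holding medium but no cells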
* = called active by the depositor; . = no result shown.

SMILES	PPC-1+TRAIL kill	FLuc act counter	C8 TRAIL sens	FLuc inh counter	PPC-1 tox
COc1ccc2oc(C(=O)OC(C)C(=O)N3C(C)CCCC3C)c(C)c2c1 (centres undefined)	.	.	8	.	.
CS(=O)(=O)c1ccc(C(=O)OCC(=O)NC23CC4CC(CC(C4)C2)C3)cc1[N+](=O)[O-]	-8	1.2	-5	-16	-10
O=C(N/N=C/c1ccco1)c1ccccn1	3	0.7	15	26	.
Cc1cc(NC(=O)CSc2ccc(-c3nc4cc(C)c(C)cc4[nH]3)cn2)no1	59*	0.4	43	61*	45
Cc1nc(SCC(=O)Nc2nc3ccccc3s2)c(C#N)c(C)c1C	96*	1	95*	-1	96*
COc1cccc(NC(=O)Nc2ccc3c(c2)nc(C)n3C)c1	75*	0.1	82*	92*	72*
Cn1c(CNC(=O)CCNC(=O)c2cccc(Cl)c2)cc(=O)n(C)c1=O	.	.	-16	.	.
COc1ccc(N2CCN(C(=O)C3CCN(C(=O)c4cccc(Cl)c4)CC3)CC2)cc1	.	.	11	.	.
Cc1ccc2nc(SCC(=O)Nc3cc(C)on3)[nH]c2c1	29	1.1	0	-6	.
OC(c1cc(C(F)(F)F)nc2c(Cl)cc(Cl)cc12)C1CCCCN1 (centres undefined)	17	.	3	.	.
O=C(Nc1cc(S(=O)(=O)N2CCCC2)ccc1Cl)c1cc(F)c(F)c(F)c1F	.	.	25	.	.
COc1ccc2[nH]c3nc(SC(C)C)nnc3c2c1	58*	0.4	63*	63*	56*
O=Nc1c(O)[nH]c2ccc(Cl)cc12	20	1	-8	-3	.
C=CCc1c(C)nc(-c2ccccc2)nc1N/N=C/c1ccccc1	14	0.9	1	10	.
C=C1C(C(=O)Nc2ccccc2)C1C(=O)Nc1ccccc1 (centres undefined)	0	.	-9	.	.
Cc1nc(NC(=O)c2ccccc2)sc1C	.	.	18	.	.
CCOC(=O)c1cnc2c(N=Nc3ccccc3)c(N)nn2c1N	58*	0.3	69*	70*	59*
COc1ccc(S(=O)(=O)N2CCCCC2c2cc(C(=O)N3CCOCC3)no2)cc1 (centres undefined)	.	.	-11	.	.
COc1cccc(Nc2nc(C(N)C3CCCCC3)cs2)n1 (centres undefined)	.	.	4	.	.
O=C(N/N=C/c1ccc([N+](=O)[O-])cc1)c1cc(C2CC2)[nH]n1	.	.	8	.	.
CCc1ccc(NC(=O)c2cnn3ccccc23)cc1	50	0.2	58*	78*	50*
CN1CCN(C(=O)OC2CC3CC2[C@H]2CCCCN2C3=O)CC1 (some centres undefined)	.	.	-5	.	.
O=C(Nc1ccc(N2CCOCC2)cc1)c1ccncc1	16	0.9	0	10	.
COCCSc1ccccc1C(=O)NCc1ccc(S(N)(=O)=O)cc1	6	1	4	-2	7
O=C(N/N=C/c1cccnc1)c1ccc2c(c1)OCCO2	55*	0.1	81*	91*	59*
SMILES	PPC-1+TRAIL kill	FLuc act counter	C8 TRAIL sens	FLuc inh counter	PPC-1 tox
COc1ccc(-c2nsc3c(N4CCCCC4C)ncnc23)cc1 (centres undefined)	77*	0.1	78*	91*	79*
O=C(Nc1ccc2c(c1)nc1n2CCSC1)c1ccco1	60*	0.1	72*	87*	58*
O=S(=O)(NCCSc1ccccc1)c1ccc(F)cc1	-2	1	-5	-1	-3
CC(C)c1ccc(NC(=O)c2csnn2)cc1	41	0.3	49	68*	40
Cc1cc(/C=C2/C(=O)NN(c3ccccc3)C2=O)c(C)n1-c1cccc(O)c1	81*	0.1	85*	94*	83*
CCC(CC)C(=O)Nc1cccc(/C(C)=N\NC(=O)c2ccc(C)s2)c1	21	1	-18	1	.
CS/C(Nc1cc(Cl)ccc1Cl)=C(/C#N)C(=O)c1ccco1	21	.	76*	.	23
Cc1cc(C)n2c(NC3CCCCC3)c(CC(C)C)nc2n1	.	.	3	.	.
N/C(=N\OC(=O)c1cccc(Br)c1)c1ccncc1	15	0.6	2	39	.
C/C(=N/NC(=O)c1cc(C2CC2)[nH]n1)c1cccs1	60*	0.2	67*	84*	50
COc1ccc(C2NCCc3c2[nH]c2ccccc32)cc1CN1CCc2cc(OC)c(OC)cc2C1C (centres undefined)	13	.	9	.	34
CCOC(=O)c1ccc(Nc2ncnc3c2cnn3C)cc1	16	1	6	-3	.
Cc1ccc(-c2cc3c(N=O)c4ccccc4c-3n[nH]2)cc1	95*	0.1	93*	94*	94*
COc1ccc(N2CC(C(=O)Nc3ccccc3C(=O)NCc3ccco3)CC2=O)cc1 (centres undefined)	22	1	-8	-4	.
COc1cc(SC)ccc1C(=O)Nc1ccccn1	68*	.	77*	.	66*
O=C(Nc1ccc(-c2nc3cccnc3s2)cc1)C1CCCO1 (centres undefined)	62*	0.1	-5	91*	64*
COc1ccc(S(=O)(=O)NC(=O)C2(C)CCN2C(=O)c2cccc(F)c2)cc1 (centres undefined)	.	.	8	.	.
CC1CCN(CCCNC(=O)C2CCN(S(=O)(=O)N3CCC4(CC3)OCCO4)CC2)CC1	.	.	-3	.	.
COC(=O)c1ccc2nc(-c3cccc(N)c3)cn2c1	66*	0.1	72*	90*	67*
Cn1c(NC(=O)c2ccco2)c(-c2ccccc2)c(=O)c2ccccc21	8	1.1	-21	-6	-12
CCSc1nnc(NC(=O)c2ccccc2C)s1	6	0.9	5	10	.
O=C(Nc1nncs1)C1COc2ccccc2O1 (centres undefined)	12	1	2	-1	.
Cc1ccc(NC(=O)c2c(C)noc2C)cc1	-10	1.1	-6	-13	-13
Nc1ncnc2c1ncn2C1CCCO1 (centres undefined)	.	.	-18	.	.
CCOc1ccc(N=C(C)C2=C(O)c3ccccc3C2=O)cc1	0	.	30	.	.
SMILES	PPC-1+TRAIL kill	FLuc act counter	C8 TRAIL sens	FLuc inh counter	PPC-1 tox
CC(C)(C)C(=O)Nc1cc2nn(-c3ccccc3)nc2cc1Cl	96*	0	93*	97*	96*
Cc1ccnc(NC(=S)NC(=O)/C=C/c2ccc(Cl)cc2)c1	10	1	2	0	.
O=C(N/N=C/c1ccc([N+](=O)[O-])cc1)c1[nH]ncc1Br	27	0.4	49	60*	26
Cc1ccc(O)c(C(=O)/C=C/c2ccc3c(c2)OCCCO3)c1	42	0.7	16	33	.
O=C(Nc1nc2ccccc2[nH]1)c1ccccc1	62*	0.1	84*	88*	60*
Cc1ccc(S(=O)(=O)Nc2cccc(C(=O)NCCCN3CCCC3=O)c2)cc1F	.	.	7	.	.
O=C(Nc1cccc2ccccc12)C12CC3CC(C1)CC(n1cnc([N+](=O)[O-])n1)(C3)C2	4	1.1	7	-8	14
CC(C)c1cc(Cn2c3ccccc3c(=O)n2C(C)Cn2cc(CCCC#N)nn2)on1 (centres undefined)	.	.	-5	.	.
Cc1ccc(C(=O)/C=C/Nc2ccccc2C(N)=O)cc1	93*	0	90*	97*	93*
